One experiment deals with T1, P2X purinoceptor 3 (Rattus norvegicus, UniProt P49654).
T1 sequence (P49654 whole entry): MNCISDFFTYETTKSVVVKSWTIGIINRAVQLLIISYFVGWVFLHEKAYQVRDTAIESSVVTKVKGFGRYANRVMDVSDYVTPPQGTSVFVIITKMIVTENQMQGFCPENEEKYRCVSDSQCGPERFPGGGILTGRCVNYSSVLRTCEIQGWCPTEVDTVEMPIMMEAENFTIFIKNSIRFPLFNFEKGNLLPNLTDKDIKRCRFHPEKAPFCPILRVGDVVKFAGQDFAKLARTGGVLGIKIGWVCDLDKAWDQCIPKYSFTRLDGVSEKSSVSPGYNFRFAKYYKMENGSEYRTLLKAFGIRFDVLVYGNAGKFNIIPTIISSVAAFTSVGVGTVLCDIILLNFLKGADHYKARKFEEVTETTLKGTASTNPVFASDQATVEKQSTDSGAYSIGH
The experiment is described as follows: Inhibition of inward ion current elicited by ATP was determined at recombinant P2X3 receptor expressed in Xenopus oocytes. The format is functional, cell-based, Oocyte.

The target of experiment [1] is P2X purinoceptor 4 (Rattus norvegicus, UniProt P51577). The experiment is described as follows: Inhibition of inward ion current elicited by ATP at rat P2X4 receptor (mutant type). The format is functional.
Experiment [2] deals with T2, P2X purinoceptor 6 (Rattus norvegicus, UniProt P51579). The experiment is described as follows: Inhibition of inward ion current elicited by ATP at rat P2X6 receptor (wild type). The format is functional.
Target sequence in this assay (P51579 whole entry): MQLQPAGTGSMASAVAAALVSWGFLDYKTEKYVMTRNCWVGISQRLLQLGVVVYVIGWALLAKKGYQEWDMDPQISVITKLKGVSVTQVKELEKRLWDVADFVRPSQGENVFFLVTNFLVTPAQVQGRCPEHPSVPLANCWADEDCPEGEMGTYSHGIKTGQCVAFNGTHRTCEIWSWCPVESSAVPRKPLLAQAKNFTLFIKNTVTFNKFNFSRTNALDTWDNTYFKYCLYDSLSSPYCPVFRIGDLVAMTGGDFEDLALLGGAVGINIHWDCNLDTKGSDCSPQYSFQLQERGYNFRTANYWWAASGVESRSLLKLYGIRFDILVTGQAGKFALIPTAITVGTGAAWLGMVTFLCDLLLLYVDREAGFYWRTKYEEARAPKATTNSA
A further experiment deals with T3, P2X purinoceptor 1 (Rattus norvegicus, UniProt P47824).
T3 sequence (P47824 whole entry): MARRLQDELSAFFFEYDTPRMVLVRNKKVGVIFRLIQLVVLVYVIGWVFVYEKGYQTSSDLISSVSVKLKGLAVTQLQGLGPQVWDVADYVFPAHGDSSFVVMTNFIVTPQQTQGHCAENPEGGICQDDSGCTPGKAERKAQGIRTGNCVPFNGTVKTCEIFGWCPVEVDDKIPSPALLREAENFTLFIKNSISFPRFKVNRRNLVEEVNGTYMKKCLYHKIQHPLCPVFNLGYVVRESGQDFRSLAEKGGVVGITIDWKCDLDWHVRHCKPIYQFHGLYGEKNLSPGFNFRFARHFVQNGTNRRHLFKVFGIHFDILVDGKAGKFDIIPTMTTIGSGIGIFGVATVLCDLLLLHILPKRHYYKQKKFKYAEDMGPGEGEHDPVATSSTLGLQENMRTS
The experiment is described as follows: Inhibition of inward ion current elicited by ATP at P2X1 receptor expressed in Xenopus oocytes. The format is functional, cell-based, Oocyte.

In experiment [3] the target is T4, P2X purinoceptor 4 (Rattus norvegicus, UniProt P51577).
T4 sequence (P51577 whole entry): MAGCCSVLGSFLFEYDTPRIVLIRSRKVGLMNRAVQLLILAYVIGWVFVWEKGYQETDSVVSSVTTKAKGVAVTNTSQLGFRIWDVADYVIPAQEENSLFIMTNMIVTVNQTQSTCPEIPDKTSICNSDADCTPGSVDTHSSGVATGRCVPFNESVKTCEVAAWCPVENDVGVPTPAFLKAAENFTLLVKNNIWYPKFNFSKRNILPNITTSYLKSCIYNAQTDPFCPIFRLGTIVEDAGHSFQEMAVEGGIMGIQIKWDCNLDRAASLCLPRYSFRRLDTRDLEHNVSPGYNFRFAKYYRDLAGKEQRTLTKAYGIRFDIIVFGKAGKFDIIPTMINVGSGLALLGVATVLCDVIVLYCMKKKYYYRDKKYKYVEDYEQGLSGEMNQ
Kind of experiment: Inhibition of inward ion current elicited by ATP at rat P2X4 receptor (wild type). The format is functional.

The target in a further experiment is T5, P2X purinoceptor 2 (Rattus norvegicus, UniProt P49653).
T5 sequence (P49653 whole entry): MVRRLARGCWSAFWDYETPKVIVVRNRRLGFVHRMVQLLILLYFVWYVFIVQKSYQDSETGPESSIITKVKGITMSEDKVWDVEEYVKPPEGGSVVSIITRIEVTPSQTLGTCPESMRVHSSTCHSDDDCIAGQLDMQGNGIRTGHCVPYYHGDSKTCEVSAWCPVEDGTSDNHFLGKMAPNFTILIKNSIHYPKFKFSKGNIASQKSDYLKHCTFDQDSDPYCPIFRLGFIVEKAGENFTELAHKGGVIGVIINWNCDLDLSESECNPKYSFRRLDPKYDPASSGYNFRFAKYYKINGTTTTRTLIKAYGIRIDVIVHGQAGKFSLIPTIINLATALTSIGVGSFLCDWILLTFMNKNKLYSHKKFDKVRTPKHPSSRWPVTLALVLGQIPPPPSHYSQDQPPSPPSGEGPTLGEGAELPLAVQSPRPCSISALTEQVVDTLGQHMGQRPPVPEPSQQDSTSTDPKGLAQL
The experiment is described as follows: Inhibition of inward ion current elicited by ATP at P2X2 receptor expressed in Xenopus oocytes. The format is functional, cell-based, Oocyte.

Experiment [4] has as its target T6, P2Y purinoceptor 1 (Meleagris gallopavo, UniProt P49652). The experiment is described as follows: Inhibition of 10 nM 2-MeS-ADP-stimulated phospholipase C in turkey erythrocyte membranes using [3H]inositol. The format is functional, cell membranes. The gist of the method:
(§1)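 Turkey erythrocytes labelled 18-24 h at 37 °C with 2-[³H]myo-inositol in inositol-free DMEM, then lysed hypotonically (5 mM sodium phosphate pH 7.4, 5 mM MgCl₂, 1 mM EGTA) to make ghosts. Ghosts were incubated 5 min at 30 °C in pH 7.0 Hepes/KCl buffer with 1 µM GTPγS and 10 nM 2-MeSADP. Total [³H]inositol phosphates were measured by anion-exchange chromatography; 3-8 independent determinations.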

For experiment [5], the target named is T2, P2X purinoceptor 6. The experiment is described as follows: Inhibition of inward ion current elicited by ATP at rat P2X6 receptor (mutant type). The format is functional.
Target sequence in this assay (P51579 whole entry, looked up): as the sequence (P51579 whole entry) above
For experiment [6], the target named is T6, P2Y purinoceptor 1. The experiment is described as follows: Inhibition of 10 nM 2-MeS-ADP-stimulated phospholipase C in turkey erythrocyte membrane. The format is functional, cell membranes. The gist of the method: as §1

These results are taken from ChEMBL document CHEMBL1134335, “Structure-activity relationships of pyridoxal phosphate derivatives as potent and selective antagonists of P2X1 receptors” (J Med Chem, 2001).

Molecules are shown by their SMILES.

What is called IC50 is the concentration that inhibits the measured activity by half.

T6 sequence (P49652 whole entry): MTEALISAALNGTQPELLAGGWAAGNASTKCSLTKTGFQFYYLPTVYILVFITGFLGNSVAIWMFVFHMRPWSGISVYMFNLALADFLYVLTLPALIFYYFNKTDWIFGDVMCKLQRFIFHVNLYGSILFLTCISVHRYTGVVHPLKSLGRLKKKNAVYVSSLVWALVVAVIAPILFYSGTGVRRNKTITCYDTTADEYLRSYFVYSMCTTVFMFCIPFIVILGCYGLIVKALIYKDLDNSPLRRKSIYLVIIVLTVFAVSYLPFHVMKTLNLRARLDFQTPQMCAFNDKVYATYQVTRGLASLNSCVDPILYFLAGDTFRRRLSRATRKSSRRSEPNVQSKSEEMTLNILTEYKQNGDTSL

Turning to `Cc1nc(/N=N/c2ccc(S(=O)(=O)O)cc2S(=O)(=O)O)c(COP(=O)(O)O)c(C=O)c1O`, the IC50 is 240 nM on P2X purinoceptor 3; 2600 nM on P2X purinoceptor 4 [1]; > 500000 nM on P2X purinoceptor 6 [2]; 99 nM against P2X purinoceptor 1; > 500000 nM against P2X purinoceptor 4 [3]; 1600 nM against P2X purinoceptor 2. Besides, the IC50 was 16600 nM at P2Y purinoceptor 1 [4] and 2000 nM at P2X purinoceptor 6 [5].
Turning to `Cc1nc(/N=N/c2ccccc2)c(COP(=O)(O)O)c(C=O)c1O`, the IC50 at P2X purinoceptor 3 turned out to be 480 nM; against P2X purinoceptor 1 it was 42 nM; on P2Y purinoceptor 1 [6], 54000 nM; at P2X purinoceptor 2, 1200 nM.
